The text below walks through data of ChEMBL document CHEMBL3864154, “Discovery and preliminary structure-activity relationship of 1H-indazoles with promising indoleamine-2,3-dioxygenase 1 (IDO1) inhibition properties” (Bioorg Med Chem, 2016).

Each structure is given as a SMILES string.

In experiment [1] the target is T1, Indoleamine 2,3-dioxygenase 1 (Homo sapiens, UniProt P14902). Briefly: Inhibition of recombinant human N-terminus IDO1 expressed in Escherichia coli assessed as N-formylkynurenine formation at 1 uM using L-tryptophan as substrate measured after 180 mins by UV absorbance based assay.
Target sequence in this assay (P14902 whole entry, looked up): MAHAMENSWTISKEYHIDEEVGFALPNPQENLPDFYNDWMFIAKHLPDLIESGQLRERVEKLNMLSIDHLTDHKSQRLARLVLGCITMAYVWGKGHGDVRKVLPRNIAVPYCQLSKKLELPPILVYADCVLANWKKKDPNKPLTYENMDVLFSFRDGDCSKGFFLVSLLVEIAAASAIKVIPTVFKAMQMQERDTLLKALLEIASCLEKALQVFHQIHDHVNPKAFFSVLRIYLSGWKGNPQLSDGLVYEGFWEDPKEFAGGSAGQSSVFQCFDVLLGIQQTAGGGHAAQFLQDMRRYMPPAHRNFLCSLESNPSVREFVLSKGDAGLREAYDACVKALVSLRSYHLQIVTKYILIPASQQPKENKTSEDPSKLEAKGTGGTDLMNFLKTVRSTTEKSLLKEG
Experiment [2] deals with T1, Indoleamine 2,3-dioxygenase 1. Briefly: Inhibition of recombinant human N-terminus IDO1 expressed in Escherichia coli assessed as N-formylkynurenine formation at 100 uM using L-tryptophan as substrate measured after 180 mins by UV absorbance based assay. The method, boiled down:
(§1)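 Human N-terminal IDO1 expressed in E. coli, Ni affinity-purified; 40 nmol/L enzyme with 900 μmol/L tryptophan plus coupled reaction components in IDO1 assay buffer, 0.5% DMSO final, room temperature, 180 min. N-formylkynurenine read by UV absorbance at 321 nm. Blank lacks enzyme; positive control lacks inhibitor.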
Target sequence in this assay (P14902 whole entry, looked up): as above

The target is the same in experiment [3]. Briefly: Inhibition of recombinant human N-terminus IDO1 expressed in Escherichia coli assessed as N-formylkynurenine formation at 10 uM using L-tryptophan as substrate measured after 180 mins by UV absorbance based assay. In a few lines: as §1
Target sequence in this assay (P14902 whole entry, looked up): as above
Experiment [4] has the same target. Briefly: Inhibition of recombinant human N-terminus IDO1 expressed in Escherichia coli assessed as residual activity at -8.8 log[compound]/M using L-tryptophan as substrate measured after 180 mins by UV absorbance based assay relative to control. The method, boiled down: (§2)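 E. coli-expressed, Ni affinity-purified human N-terminal IDO1 at 40 nmol/L with 900 μmol/L tryptophan, coupled reaction components, 0.5% DMSO final, room temperature, 180 min; N-formylkynurenine read at 321 nm. Duplicates per concentration; % activity relative to no-inhibitor control, fitted by sigmoidal dose-response nonlinear regression; IC50 at half-maximal activity.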
Target sequence in this assay (P14902 whole entry, looked up): as above

Experiment [5] shares this target. Briefly: Inhibition of recombinant human N-terminus IDO1 expressed in Escherichia coli assessed as residual activity at -6.9 log[compound]/M using L-tryptophan as substrate measured after 180 mins by UV absorbance based assay relative to control. The method, boiled down: as §2
Target sequence in this assay (P14902 whole entry, looked up): as above
Experiment [6] shares this target. The experiment in a line: Inhibition of recombinant human N-terminus IDO1 expressed in Escherichia coli assessed as residual activity at -5 log[compound]/M using L-tryptophan as substrate measured after 180 mins by UV absorbance based assay relative to control. The method, boiled down: as §2
Target sequence in this assay (P14902 whole entry, looked up): as above
For experiment [7] the target is unchanged. The experiment in a line: Inhibition of recombinant human N-terminus IDO1 expressed in Escherichia coli assessed as residual activity at -7.8 log[compound]/M using L-tryptophan as substrate measured after 180 mins by UV absorbance based assay relative to control. The method, boiled down:
as §2

Experiment [8] has the same target. The experiment in a line: Inhibition of recombinant human N-terminus IDO1 expressed in Escherichia coli assessed as residual activity at -6.4 log[compound]/M using L-tryptophan as substrate measured after 180 mins by UV absorbance based assay relative to control. In a few lines:
as §2

For experiment [9] the target is unchanged. Briefly: Inhibition of recombinant human N-terminus IDO1 expressed in Escherichia coli assessed as N-formylkynurenine formation using L-tryptophan as substrate measured after 180 mins by UV absorbance based assay. The method, boiled down:
as §2
Target sequence in this assay (P14902 whole entry): as the sequence (P14902 whole entry, looked up) above

For experiment [10] the target is unchanged. Briefly: Inhibition of recombinant human N-terminus IDO1 expressed in Escherichia coli assessed as residual activity at -5.9 log[compound]/M using L-tryptophan as substrate measured after 180 mins by UV absorbance based assay relative to control. In a few lines:
as §2

The target is the same in experiment [11]. Briefly: Inhibition of recombinant human N-terminus IDO1 expressed in Escherichia coli assessed as residual activity at -5.4 log[compound]/M using L-tryptophan as substrate measured after 180 mins by UV absorbance based assay relative to control. In a few lines: as §2
Experiment [12] shares this target. The experiment in a line: Inhibition of recombinant human N-terminus IDO1 expressed in Escherichia coli assessed as residual activity at -7.3 log[compound]/M using L-tryptophan as substrate measured after 180 mins by UV absorbance based assay relative to control. The method, boiled down: as §2
Experiment [13] shares this target. Briefly: Inhibition of recombinant human N-terminus IDO1 expressed in Escherichia coli assessed as residual activity at -8.3 log[compound]/M using L-tryptophan as substrate measured after 180 mins by UV absorbance based assay relative to control. In a few lines: as §2
Experiment [14] shares this target. Briefly: Inhibition of recombinant human N-terminus IDO1 expressed in Escherichia coli assessed as residual activity at -4.5 log[compound]/M using L-tryptophan as substrate measured after 180 mins by UV absorbance based assay relative to control. The method, boiled down: as §2

`O=C(O)c1cccc(CNc2ncnc3[nH]ncc23)c1`: the inhibition (as a rule, the share of the control response that was lost under treatment) in [1] came out at 2%; in experiment [2], 7%; in experiment [3], 2%.

As to `O=C(O)c1ccc(CNc2cc(Br)cc3[nH]ncc23)cc1`, the inhibition in [1] is 19%; in [2], 91 to 94%; in experiment [3] it was 49 to 58%.

On to `O=C(O)c1ccc(COc2cc(Br)cc3[nH]ncc23)cc1`, for which the inhibition in experiment [2] turned out to be 69%; in experiment [3], 18%.

As for `O=C(O)c1cccc(COc2cc(Br)cc3[nH]ncc23)c1`, the inhibition is 40% in [2] and 7% in experiment [3].

For the compound `O=C(O)Cc1ccc(CNc2cc(Br)cc3[nH]ncc23)cc1`, the inhibition in experiment [2] amounted to 79%; in experiment [3] it was 27%.

With `Oc1ccc(CNc2cc(Br)cc3[nH]ncc23)cc1`, the Activity in [4] was 92%; in experiment [5], 87%; in experiment [6] it was 26%; in experiment [7], 91%; in experiment [8], 82%; in experiment [10] it was 71%. Also, the Activity was found to be 51% in [11], 88% in experiment [12], 91% in experiment [13] and 9% in experiment [14]. The inhibition in experiment [2] stood at 100%; in [3] it was 70%. Besides, the IC50 (in general, the concentration that gives 50% inhibition) in experiment [9] amounted to 5.3 µM.

On to `Cc1ccc(CNc2cc(Br)cc3[nH]ncc23)cc1`, for which the inhibition in [2] was determined as 84%; in [3], 20%.

For `O=C(CNc1cc(Br)cc2[nH]ncc12)Nc1ccc(C(=O)O)cc1`, the inhibition in experiment [1] was 3%; in [2], 37%; in [3], 12%.

In the case of `Cc1nc(NCc2ccc(C(=O)O)cc2)c2cn[nH]c2n1`, the inhibition in [1] came to 3%; in experiment [2] it was 37%; in experiment [3], 5%.

As to `Cc1nc(NCc2cccc(C(=O)O)c2)c2cn[nH]c2n1`, the figures for the inhibition in experiment [1], in experiment [2] and in experiment [3] were 3%, 32% and 5%, respectively.

Take `Oc1ccccc1CNc1cc(Br)cc2[nH]ncc12`: the inhibition was 100% in experiment [2] and 41% in [3].

As for `O=C(O)c1ccc(CNc2ncnc3[nH]ncc23)cc1`, the inhibition was determined as 3% in experiment [1], 9% in experiment [2] and 3% in [3].

`Brc1cc(NCc2ccccc2)c2cn[nH]c2c1`: the inhibition in [2] was determined as 100%; in experiment [3], 37%.

Take `O=C(O)c1cc(CNc2cc(Br)cc3[nH]ncc23)ccc1O`: the inhibition was found to be 88% in experiment [2] and 38% in [3].

Regarding `O=C(O)c1ccc(C(CO)Nc2cc(Br)cc3[nH]ncc23)cc1` (centres undefined), the results for the inhibition in experiment [2] and in experiment [3] were 68% and 19%, respectively.

Regarding `O=C(O)c1ccc(C(O)CNc2cc(Br)cc3[nH]ncc23)cc1` (centres undefined), the inhibition came to 73% in experiment [2] and 31% in [3].

As to `Clc1ccc(CNc2cc(Br)cc3[nH]ncc23)cc1`, the values for the inhibition in experiment [2] and in experiment [3] were 100% and 42%, respectively.

Consider `NS(=O)(=O)NCCNc1nonc1/C(=N/O)Nc1ccc(F)c(Br)c1`, for which, in [3], the inhibition came to 100%.

As for `O=C(CNc1cc(Br)cc2[nH]ncc12)NC1CCOCC1`, the inhibition in experiment [1] came out at 4%; in experiment [2] it was 34%; in [3], 8%.

In the case of `O=C(O)c1ccc(CNc2cccc3[nH]ncc23)cc1`, the inhibition in [2] was determined as 24%; in [3], 1%.

Take `O=C(O)c1cccc(CNc2cc(Br)cc3[nH]ncc23)c1`: the inhibition was determined as 74% in [2] and 21% in experiment [3].
